Structures are written as SMILES.

The values that follow come from ChEMBL document CHEMBL1152940 (Bioorg Med Chem, 2009).

For one experiment, the target named is D(1A) dopamine receptor (Homo sapiens, UniProt P21728). Nature of the experiment: Displacement of [3H]SCH23390 from dopamine D1 receptor expressed in Ltk deficient fibroblast cells by liquid scintillation counting. It counts as cell-based.
Experiment [1] concerns the target T1, D(2) dopamine receptor (Rattus norvegicus, UniProt P61169). In words: Agonist activity at rat dopamine D2short receptor expressed in CHO-K1 cells assessed as stimulation of [35S]GTPgammaS binding by liquid scintillation counting. The class given is functional, cell-based.
A short description of experiment [2]: Selectivity index, ratio of Ki for dopamine D1 receptor to Ki for rat dopamine D2short receptor.
The target in experiment [3] is D(2) dopamine receptor (Rattus norvegicus) (UniProt P61169). Nature of the experiment: Agonist activity at rat dopamine D2short receptor expressed in CHO-K1 cells assessed as stimulation of [35S]GTPgammaS binding by liquid scintillation counting relative to dopamine. The class given is functional, cell-based. The procedure, abridged: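 Membranes from CHO-K1 cells stably expressing the receptor were prepared by sonication in Tris buffer (pH 7.4, with NaCl, KCl, MgCl2 and EDTA). They were incubated with 0.2 nM [35S]GTPγS, 10 µM GDP and a compound concentration series for 90 min at 25 °C. Samples were filtered on GF/B and washed with ice-cold phosphate buffer before scintillation counting. Curves were fitted by non-linear regression. Means ± SEM come from ≥2 independent experiments, each in duplicate.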
D(2) dopamine receptor (Rattus norvegicus), sequence (P61169 whole entry): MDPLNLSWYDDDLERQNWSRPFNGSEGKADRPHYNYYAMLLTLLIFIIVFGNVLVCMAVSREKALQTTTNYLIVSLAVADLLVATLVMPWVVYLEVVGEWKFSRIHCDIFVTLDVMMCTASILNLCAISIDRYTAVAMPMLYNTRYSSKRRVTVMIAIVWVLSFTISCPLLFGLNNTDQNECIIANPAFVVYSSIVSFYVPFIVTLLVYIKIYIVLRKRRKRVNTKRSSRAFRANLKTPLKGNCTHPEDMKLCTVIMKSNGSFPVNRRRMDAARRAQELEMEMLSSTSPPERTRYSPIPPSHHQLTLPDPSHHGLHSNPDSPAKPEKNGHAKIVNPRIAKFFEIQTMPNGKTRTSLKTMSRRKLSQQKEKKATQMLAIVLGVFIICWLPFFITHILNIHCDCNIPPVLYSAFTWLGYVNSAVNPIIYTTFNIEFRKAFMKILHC

Experiment [4] concerns the target T1, D(2) dopamine receptor. Nature of the experiment: Displacement of [3H]raclopride from rat dopamine D2short receptor expressed in CHO-K1 cells by liquid scintillation counting. It counts as cell-based.

T1 sequence (P61169 whole entry): as above
D(1A) dopamine receptor, sequence (P21728 whole entry): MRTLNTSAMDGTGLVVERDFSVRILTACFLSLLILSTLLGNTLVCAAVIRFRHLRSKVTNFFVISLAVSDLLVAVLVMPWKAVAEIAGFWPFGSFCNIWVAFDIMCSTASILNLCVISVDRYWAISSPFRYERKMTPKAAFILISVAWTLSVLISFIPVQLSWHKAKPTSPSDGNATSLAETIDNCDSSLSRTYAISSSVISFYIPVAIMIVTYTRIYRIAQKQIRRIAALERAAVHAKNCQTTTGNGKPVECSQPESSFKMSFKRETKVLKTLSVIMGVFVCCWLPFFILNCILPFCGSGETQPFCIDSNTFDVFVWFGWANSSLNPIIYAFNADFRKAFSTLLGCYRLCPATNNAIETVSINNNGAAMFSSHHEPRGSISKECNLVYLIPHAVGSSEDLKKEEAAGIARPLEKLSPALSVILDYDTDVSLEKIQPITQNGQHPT

Consider `CN1CCc2cc(-c3ccc(O)cc3)cc3c2[C@H]1Cc1ccc(O)c(O)c1-3`, for which the Ki on D(1A) dopamine receptor amounted to 755 nM. Besides, the EC50 on D(2) dopamine receptor [1] was 8.5 nM. Also, in experiment [2], the Ratio Ki is 182.
For `CCN1CCc2cc(-c3ccc(O)cc3)cc3c2[C@H]1Cc1ccc(O)c(O)c1-3`, in experiment [3], the Efficacy turned out to be 112%. Moreover, the Ki was found to be 124 nM at D(1A) dopamine receptor and 1.5 nM at D(2) dopamine receptor [4]. Also, the EC50 on D(2) dopamine receptor [1] stood at 8.7 nM. The Ratio Ki in experiment [2] amounted to 83.
For the compound `CN1CCc2cccc3c2[C@H]1Cc1ccc(O)c(O)c1-3`, the Efficacy in experiment [3] amounted to 58%.
In turn, `CN1CCc2cc(-c3ccccc3)cc3c2[C@H]1Cc1ccc(O)c(O)c1-3` had a Ki on D(1A) dopamine receptor of 88 nM. Moreover, on D(2) dopamine receptor [1], the EC50 came to 23 nM. Also, the Ratio Ki in experiment [2] is 7.5.
As to `CCCN1CCc2cc(-c3ccccc3)cc3c2[C@H]1Cc1ccc(O)c(O)c1-3`, in experiment [3], the Efficacy was 100%. In addition, the Ki on D(1A) dopamine receptor turned out to be 669 nM; on D(2) dopamine receptor [4] it was 192 nM. For the same compound, the concentration for a half-maximal effect (EC50) on D(2) dopamine receptor [1] is 577 nM. Besides, the Ratio Ki in experiment [2] was found to be 3.5.
On to `CCN1CCc2cc(C)cc3c2[C@H]1Cc1ccc(O)c(O)c1-3`, for which the Efficacy in experiment [3] came out at 112%. Further, the Ki on D(1A) dopamine receptor was 1340 nM; at D(2) dopamine receptor [4] it was 115 nM. Also, the EC50 at D(2) dopamine receptor [1] came out at 480 nM. In addition, the Ratio Ki in experiment [2] turned out to be 12.
In the case of `CCCN1CCc2cc(C)cc3c2[C@H]1Cc1ccc(O)c(O)c1-3`, in experiment [3], the Efficacy turned out to be 65%. The values for the Ki at D(1A) dopamine receptor and at D(2) dopamine receptor [4] were 278 nM and 9.2 nM, respectively. Besides, the EC50 on D(2) dopamine receptor [1] is 40 nM. The Ratio Ki in experiment [2] is 30.
Turning to `Cc1cc2c3c(c1)-c1c(ccc(O)c1O)C[C@H]3N(C)CC2`, the EC50 on D(2) dopamine receptor [1] is 43 nM.
As for `CCCN1CCc2cc(-c3ccc(O)cc3)cc3c2[C@H]1Cc1ccc(O)c(O)c1-3`, the Efficacy in experiment [3] was 99%. Moreover, the values for the Ki at D(1A) dopamine receptor and at D(2) dopamine receptor [4] were 94 nM and 2 nM, respectively. The EC50 at D(2) dopamine receptor [1] was 12 nM. Further, in experiment [2], the Ratio Ki stood at 47.
Take `CCN1CCc2cc(-c3ccccc3)cc3c2[C@H]1Cc1ccc(O)c(O)c1-3`: the Efficacy in experiment [3] amounted to 72%. Besides, the Ki on D(1A) dopamine receptor was found to be 31 nM; at D(2) dopamine receptor [4], 14 nM. For the same compound, the EC50 on D(2) dopamine receptor [1] was 51 nM. Further, the Ratio Ki in experiment [2] was 2.2.
